Results on one compound are retold here after ChEMBL document CHEMBL4190396, “Discovery of Novel Small-Molecule Inhibitors of NF-κB Signaling with Antiinflammatory and Anticancer Properties” (J Med Chem, 2018).

The source made the active and inactive calls. The calls are words filed in the database; no cut-off is given here. Where only a bound is given, the exact number is not on record here.

The subject of assay [1] is HeLa. The experiment in a line: Induction of apoptosis in human HeLa cells after 24 hrs by Annexin-V FITC/propidium iodide staining based flow cytometry. The class given is functional, cell-based. Summed up:
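HeLa cells, 3×10^5/well, attached 24 h, then DMSO or 5, 10, 20 µM for 24 h; harvested with EDTA-free 0.25% trypsin, Annexin V-FITC/PI double stained, flow cytometry; early plus late apoptotic fractions counted; three independent experiments.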
For orientation: Flow cytometry measures light scatter and fluorescence of single cells or particles in a stream.

The target of assay [2] is T1, Toll-like receptor 7 (Homo sapiens) (UniProt Q9NYK1).
T1 sequence (whole entry): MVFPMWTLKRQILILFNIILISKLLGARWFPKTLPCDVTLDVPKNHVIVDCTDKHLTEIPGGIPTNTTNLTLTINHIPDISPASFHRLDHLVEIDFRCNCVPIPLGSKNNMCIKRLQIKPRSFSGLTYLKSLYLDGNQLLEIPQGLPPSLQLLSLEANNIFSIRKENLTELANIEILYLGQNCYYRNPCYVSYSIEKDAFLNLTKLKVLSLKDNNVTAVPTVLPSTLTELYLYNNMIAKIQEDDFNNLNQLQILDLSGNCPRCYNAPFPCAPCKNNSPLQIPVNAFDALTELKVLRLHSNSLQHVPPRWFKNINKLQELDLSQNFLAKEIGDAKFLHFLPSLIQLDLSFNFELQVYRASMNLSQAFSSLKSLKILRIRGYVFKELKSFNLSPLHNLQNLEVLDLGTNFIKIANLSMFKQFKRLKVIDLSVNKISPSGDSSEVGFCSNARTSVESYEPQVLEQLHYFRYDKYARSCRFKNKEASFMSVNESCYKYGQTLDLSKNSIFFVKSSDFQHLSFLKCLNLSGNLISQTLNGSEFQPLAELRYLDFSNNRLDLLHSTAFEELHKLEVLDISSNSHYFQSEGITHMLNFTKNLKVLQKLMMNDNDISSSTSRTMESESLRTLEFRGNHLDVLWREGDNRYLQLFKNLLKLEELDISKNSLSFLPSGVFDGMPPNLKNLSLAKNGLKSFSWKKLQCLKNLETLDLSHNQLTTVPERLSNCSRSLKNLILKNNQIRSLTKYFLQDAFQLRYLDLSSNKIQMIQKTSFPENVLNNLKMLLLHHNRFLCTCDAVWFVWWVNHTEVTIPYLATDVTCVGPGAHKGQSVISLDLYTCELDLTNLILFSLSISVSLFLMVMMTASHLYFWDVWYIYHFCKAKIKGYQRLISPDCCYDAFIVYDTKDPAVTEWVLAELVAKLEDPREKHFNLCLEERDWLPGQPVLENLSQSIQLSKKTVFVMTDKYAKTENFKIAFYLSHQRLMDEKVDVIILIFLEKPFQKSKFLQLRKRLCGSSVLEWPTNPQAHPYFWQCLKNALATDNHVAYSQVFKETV
Briefly: Inhibition of human TLR7 expressed in HEK293 cells assessed as decrease in R848-induced NF-kappaB activation-mediated SEAP production at 5 uM after 24 hrs by Quanti-blue-based assay relative to control. The class given is cell-based.

In assay [3] the target is MAP kinase p38 (Mus musculus) (UniProt P47811+O08911+Q9WUI1+Q9Z1B7). Briefly: Inhibition of LPS-induced p38 MAPK phosphorylation in mouse RAW264.7 cells at 1 to 10 uM preincubated for 1 hr followed by LPS stimulation for 15 to 30 mins by Western blot method. The class given is cell-based. Summed up: (§1)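 RAW 264.7 cells, 3×10^6 per dish overnight, pretreated 1 h with 1, 5 or 10 µM, then LPS 100 ng/mL for 15 or 30 min; nuclear/cytoplasmic lysates (20–30 µg) run on 10% SDS-PAGE, immunoblotted for phospho/total proteins, GAPDH loading control, ECL, densitometry; three independent experiments.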
(A western blot detects proteins with antibodies after separation by electrophoresis.)

Assay [4] has as its target Proto-oncogene tyrosine-protein kinase Src (Homo sapiens) (UniProt P12931). The experiment in a line: Inhibition of SRC (unknown origin) at 5 uM using KVEKIGEGTYGVVYK-amide as substrate by ADP-Glo kinase assay relative to control.
Assay [5] deals with Mitogen-activated protein kinase 15 (Homo sapiens) (UniProt Q8TD08). Briefly: Inhibition of wild-type human partial length ERK8 (M1 to P437 residues) expressed in bacterial expression system assessed as residual activity at 20 uM by Kinomescan method relative to control.
Chain of Mitogen-activated protein kinase 15 (Homo sapiens) (Q8TD08 whole entry, the tested form may be a part): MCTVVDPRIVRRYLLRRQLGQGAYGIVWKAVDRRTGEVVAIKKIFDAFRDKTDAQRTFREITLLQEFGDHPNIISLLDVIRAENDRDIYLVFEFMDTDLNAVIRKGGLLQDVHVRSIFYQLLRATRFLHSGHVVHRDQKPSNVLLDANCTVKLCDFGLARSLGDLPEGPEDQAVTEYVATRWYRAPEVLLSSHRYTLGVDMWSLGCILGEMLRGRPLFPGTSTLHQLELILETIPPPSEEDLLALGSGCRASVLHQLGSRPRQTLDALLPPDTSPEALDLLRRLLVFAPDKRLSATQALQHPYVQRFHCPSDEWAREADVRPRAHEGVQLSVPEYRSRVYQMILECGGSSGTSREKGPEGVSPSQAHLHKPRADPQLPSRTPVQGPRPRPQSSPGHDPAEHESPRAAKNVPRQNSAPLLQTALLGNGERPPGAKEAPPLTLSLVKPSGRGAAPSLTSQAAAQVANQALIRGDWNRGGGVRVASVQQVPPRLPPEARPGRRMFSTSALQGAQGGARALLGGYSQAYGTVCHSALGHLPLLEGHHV
Assay [6] addresses Inhibitor of nuclear factor kappa-B kinase subunit alpha/beta (Mus musculus) (UniProt Q60680+O88351). The experiment in a line: Inhibition of IKK-alphabeta in mouse RAW264.7 cells assessed as reduction in LPS-induced IKK-alphabeta phosphorylation at 1 to 10 uM preincubated for 1 hr followed by LPS stimulation for 15 to 30 mins by Western blot method. The class given is cell-based. Put shortly: as §1

Assay [7] relates to HeLa. The experiment in a line: Cell cycle arrest in human HeLa cells assessed as accumulation at G2/M phase at 20 uM after 24 hrs by propidium iodide staining based flow cytometry (reference value: 15.7%). The class given is functional. Put shortly:
(§2)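 HeLa cells, 3×10^5/well, attached overnight, switched to serum-free medium for synchronisation, then DMSO or 5, 10, 20 µM for 24 h; cells fixed, PI-stained, G0/G1, S and G2/M fractions by flow cytometry; n = 3, mean ± SD.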

Assay [8] concerns the target Toll-like receptor 3 (Homo sapiens) (UniProt O15455). Briefly: Antagonist activity at human TLR3 expressed in HEK293 cells assessed as decrease in poly I:C-induced NF-kappaB activation-mediated SEAP production at 10^-9 to 10^-5 M after 24 hrs by Quanti-blue-based assay. The class given is cell-based. Put shortly:
(§3)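 HEK293 cells stably carrying a human TLR plus an NF-κB-driven SEAP reporter, seeded 5×10^4/well for 24 h at 37 °C, then stimulated: Pam3CSK4 100 µg/mL (TLR1/2), Pam2CSK4 100 µg/mL, poly I:C 5 µg/mL (TLR3), LPS 20 ng/mL (TLR4), flagellin 100 ng/mL (TLR5), R848 1 µg/mL (TLR7, TLR8), CpG-ODN2006 1 µg/mL (TLR9). After 24 h with compound, supernatant mixed with QUANTI-Blue, 1 h 37 °C, OD 620 nm.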

Assay [9] has as its system HeLa. The experiment in a line: Cell cycle arrest in human HeLa cells assessed as accumulation at G0/G1 phase at 5 uM after 24 hrs by propidium iodide staining based flow cytometry (reference value: 49.4%). The class given is functional. Put shortly:
as §2

For the next assay, the target named is TLR2/TLR6 (Homo sapiens) (UniProt O60603+Q9Y2C9). The experiment in a line: Antagonist activity at human TLR2/6 expressed in HEK293 cells assessed as decrease in Pam2CSK4-induced NF-kappaB activation-mediated SEAP production at 10^-9 to 10^-5 M after 24 hrs by Quanti-blue-based assay. The class given is cell-based. Summed up: as §3
The test system of another assay is RAW264.7. The experiment in a line: Inhibition of LPS-induced ERK phosphorylation in mouse RAW264.7 cells at 1 to 10 uM preincubated for 1 hr followed by LPS stimulation for 15 to 30 mins by Western blot method. The class given is cell-based. Summed up: as §1
Assay [10] concerns the target T1, Toll-like receptor 7 (Homo sapiens). Briefly: Antagonist activity at human TLR7 expressed in HEK293 cells assessed as decrease in R848-induced NF-kappaB activation-mediated SEAP production at 10^-9 to 10^-5 M after 24 hrs by Quanti-blue-based assay. The class given is cell-based. Put shortly: as §3
Assay [11] has as its system HeLa. Briefly: Cell cycle arrest in human HeLa cells assessed as accumulation at G0/G1 phase at 20 uM after 24 hrs by propidium iodide staining based flow cytometry (reference value: 49.4%). The class given is functional. Put shortly:
as §2

Chain of Toll-like receptor 3 (Homo sapiens) (O15455 whole entry): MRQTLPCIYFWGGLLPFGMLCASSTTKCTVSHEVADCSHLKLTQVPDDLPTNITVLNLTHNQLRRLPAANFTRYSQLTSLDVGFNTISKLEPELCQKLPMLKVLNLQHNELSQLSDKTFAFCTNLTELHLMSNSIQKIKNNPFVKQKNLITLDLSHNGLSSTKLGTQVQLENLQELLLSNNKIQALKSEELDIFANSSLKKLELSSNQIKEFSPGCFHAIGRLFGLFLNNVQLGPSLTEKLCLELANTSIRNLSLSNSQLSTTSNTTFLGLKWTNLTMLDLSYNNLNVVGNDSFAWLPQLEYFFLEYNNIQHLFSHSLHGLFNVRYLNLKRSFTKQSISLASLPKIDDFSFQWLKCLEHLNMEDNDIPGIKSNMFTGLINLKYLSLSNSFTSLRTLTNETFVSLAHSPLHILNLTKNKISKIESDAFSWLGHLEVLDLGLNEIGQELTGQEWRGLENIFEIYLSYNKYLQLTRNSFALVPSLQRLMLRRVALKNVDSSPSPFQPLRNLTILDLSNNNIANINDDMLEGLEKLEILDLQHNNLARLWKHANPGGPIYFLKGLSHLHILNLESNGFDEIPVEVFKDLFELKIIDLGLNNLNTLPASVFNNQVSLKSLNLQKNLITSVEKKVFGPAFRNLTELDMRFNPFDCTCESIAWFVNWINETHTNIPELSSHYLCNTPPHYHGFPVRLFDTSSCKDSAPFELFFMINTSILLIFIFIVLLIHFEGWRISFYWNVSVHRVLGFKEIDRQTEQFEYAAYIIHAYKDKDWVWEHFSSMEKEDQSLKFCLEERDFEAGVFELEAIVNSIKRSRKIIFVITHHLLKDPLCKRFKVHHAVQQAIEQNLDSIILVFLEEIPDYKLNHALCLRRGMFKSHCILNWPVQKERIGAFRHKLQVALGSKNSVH
Chain of Proto-oncogene tyrosine-protein kinase Src (Homo sapiens) (P12931 2-536 limits assumed): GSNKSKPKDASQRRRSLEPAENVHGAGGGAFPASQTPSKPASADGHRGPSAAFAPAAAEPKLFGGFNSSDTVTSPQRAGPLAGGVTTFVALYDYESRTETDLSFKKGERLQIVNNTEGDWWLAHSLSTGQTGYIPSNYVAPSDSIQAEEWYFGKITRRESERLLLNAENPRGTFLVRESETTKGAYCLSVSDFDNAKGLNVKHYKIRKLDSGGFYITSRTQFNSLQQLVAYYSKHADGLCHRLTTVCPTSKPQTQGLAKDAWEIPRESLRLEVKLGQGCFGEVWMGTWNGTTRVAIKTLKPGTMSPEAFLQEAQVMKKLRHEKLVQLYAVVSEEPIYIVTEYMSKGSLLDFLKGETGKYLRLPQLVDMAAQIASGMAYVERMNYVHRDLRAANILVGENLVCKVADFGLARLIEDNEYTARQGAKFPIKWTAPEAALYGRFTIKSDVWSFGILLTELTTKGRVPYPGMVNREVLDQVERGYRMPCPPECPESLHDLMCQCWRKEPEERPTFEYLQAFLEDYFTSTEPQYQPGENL

Regarding `O=C(NNC(=O)c1csc(-c2ccc(Cl)cc2Cl)n1)c1ccccn1`, the Activity result in the assay with HeLa [1] is “Dose-dependent effect”; in assay [5], 44%; in the assay with HeLa [7], 3.9%; with HeLa [9], 37.8%; in the assay with HeLa [11], 67%. Besides, the inhibition in assay [2] was 99.6%; in assay [4], under 50%. Besides, the inhibition result (in assay [3]; in the assay with RAW264.7) was “inactive” each time. The inhibition result (in assay [6]; in [8]; on TLR2/TLR6 (Homo sapiens); in assay [10]) was “Active” in each case.

As usually defined, the inhibition is the relative decrease from the control value, in per cent.
